Screening results deposited in PubChem BioAssay by The Scripps Research Institute Molecular Screening Center.
This is a sample that favours compounds with a hit; in the whole collection about 2.9% have one here.
OX1R antag-1 – blocks the human orexin 1 receptor | inhibition, % at 5 µM | CHO/OX1R cells, Fluo-8 calcium fluorescence, orexin A | AID 434989 | 0.43% of 330,000 active;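 active = inhibition above its plate's threshold, mean inhibition of all tested compounds on the plate plus 3 SD, cut at about 37% in these data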
Target sequence (O43613 whole entry, looked up): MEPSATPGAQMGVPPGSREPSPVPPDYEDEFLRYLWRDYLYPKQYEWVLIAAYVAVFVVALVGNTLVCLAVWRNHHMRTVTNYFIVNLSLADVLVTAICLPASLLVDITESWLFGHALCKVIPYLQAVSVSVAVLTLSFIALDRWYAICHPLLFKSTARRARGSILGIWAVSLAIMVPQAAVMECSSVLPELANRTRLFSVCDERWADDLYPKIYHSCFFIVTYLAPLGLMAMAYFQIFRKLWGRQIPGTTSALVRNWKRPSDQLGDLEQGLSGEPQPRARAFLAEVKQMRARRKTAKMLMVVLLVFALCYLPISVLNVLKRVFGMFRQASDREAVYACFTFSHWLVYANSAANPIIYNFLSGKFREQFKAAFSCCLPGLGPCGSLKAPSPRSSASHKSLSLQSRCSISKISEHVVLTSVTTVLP
CHO-K1 Ca antag – M1 antagonist counterscreen hit in parental CHO-K1 cells. 0.6% of 360,000 active. inhibition, % at 3 µM. AID 602250. ATP-induced calcium, Fluo-8 fluorescence;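 active = inhibition above a per-plate cutoff, the plate's mean sample inhibition plus 3 SD, cut at about 24% in these data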
CHO parental Ca – signal in parental CHO cells, OX1R antagonist counter-screen. parental CHO-K1, ATP-induced calcium, Fluo-8 fluorescence. inhibition, % at 5.6 µM. 0.63% of 330,000 active. AID 463079;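 active = inhibition above that plate's mean sample inhibition plus 3 SD, cut at about 26% in these data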
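Test system: parental CHO cells; detection: calcium-sensitive Fluo-8 fluorescence; evaluation: percent inhibition of calcium signal; also added: ATP as calcium-mobilizing challenge; repeats: one well per compound; control set: ATP-challenged DMSO wells low, unchallenged DMSO wells high; compound: single nominal dose of 5.6 µM per compound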
OX1R antag-2 – OX1R (human) antagonism. O43613. OX1R-expressing cells, FRET antagonist read-out. inhibition, % at 6.6 µM. 1.8% of 330,000 active; in the data active = inhibition mostly above about 38%, no sharp cut-off; inactive = mostly below about 40%
M1 ag parental – nonselective activator or artifact in parental CHO-K1 cells; 0.48% of 360,000 active; activation, % at 3 µM; Fluo-8 calcium fluorescence; scaled to maximal ATP response, vehicle zero; in the data active = activation above about 15%;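 also: untransfected CHO-K1 host cells lacking M1 receptor as counterscreen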
CHO-K1 Ca PAM – nonselective activator or artifact in parental CHO-K1 calcium assay. activation, % at 3 µM. 0.02% of 360,000 active. ATP EC20, Fluo-8 calcium fluorescence; 0% at ATP EC20, 100% at ATP max;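 active = activation above the run cutoff, the mean activation of all test compounds plus 3 SD, cut at about 40% in these data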;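 also: peak over basal fluorescence ratio in a 140 s read after ATP addition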
OX1R HTRF conf – OX1R (human) antagonism, HTRF confirmed. shares compounds with OX1R antag-2. OX1R-expressing cells, HTRF antagonist assay. inhibition, % at 6.6 µM. 49% of 1,800 active. AID 492964; in the data active = inhibition above about 55%;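 also: CHO cells expressing OX1R stimulated with orexin A at about EC80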
CHO-K1 HTRF cnt – signal in parental CHO-K1 cells, OX1R antagonist counter-screen | HTRF counterscreen | AID 493232 | 48% of 1,800 active | inhibition, % at 6.6 µM | shares compounds with OX1R antag-2; in the data active = inhibition above about 17%
Of the large screens only hits and unclear results are named; the others gave an inactive call (follow-up assays come after a bar, where shown).

O=C(c1ccc(CS(=O)c2cccc(Cl)c2)o1)N1CCN(C2CCCCC2)CC1 (stereo not drawn)	none
CSCc1ccc(C(=O)OCc2nc3ccccc3s2)o1	none
Clc1cccc(Nc2nc(-c3ccncc3)cs2)c1	OX1R antag-2 79.9 | OX1R HTRF conf inactive | CHO-K1 HTRF cnt inactive
O=C(OCc1nnc(-c2ccc(Br)cc2)o1)c1cncc(Br)c1	none
COc1ccc([C@@H]2CC=C(C(=O)O)[C@H](c3cccc(Cl)c3)N2S(=O)(=O)c2ccccc2C)cc1	OX1R antag-2 88 | OX1R HTRF conf 91 | CHO-K1 HTRF cnt inactive
CC(=O)Nc1ccc(Nc2cc(N3CCOCC3)c3nonc3c2[N+](=O)[O-])cc1	none
Cc1cccc(NC(=O)C2CCCN(S(=O)(=O)c3cccc4nsnc34)C2)c1 (stereo not drawn)	OX1R antag-2 91.0 | OX1R HTRF conf 57.0 | CHO-K1 HTRF cnt inactive
CC(C)N(Cc1nc(-c2ccccc2)no1)C(=O)COc1ccccc1	none
NC(=O)CC(NC(=O)Cc1ccc(Br)cc1)c1ccc(N2CCN(c3ccc(F)cc3)CC2)c([N+](=O)[O-])c1 (stereo not drawn)	none
Cc1cc(C(=O)Nc2ccccc2C(=O)O)oc1C	none
COc1ccc(CSCC(=O)N/N=C/c2ccccc2O)cc1	none
COCCN(C(=O)CSc1nc2ccc(OC)cc2[nH]1)c1c(N)n(Cc2ccccc2)c(=O)[nH]c1=O	OX1R antag-2 90 | OX1R HTRF conf inactive | CHO-K1 HTRF cnt inactive
COc1ccc(NC2=C(NC(C)=O)C(=O)c3ccccc3C2=O)cc1	OX1R antag-2 97.1 | OX1R HTRF conf 78.5 | CHO-K1 HTRF cnt 96.3
COc1cccc(/C=N\NC(C)=O)c1OC/C=C/c1ccccc1	none (no result: OX1R antag-1, CHO parental Ca, OX1R antag-2)
CCn1c(CNC(=O)c2ccccc2Cl)cc2ccccc21	none
O=C(NCCc1ccccc1)[C@@H]1CC=C[C@@H]2CCN(Cc3ccccc3)C(=O)[C@@H]21	OX1R antag-2 79 | OX1R HTRF conf 89 | CHO-K1 HTRF cnt inactive
Cc1cccc(NC(=O)C2CCCN(S(=O)(=O)c3cccc4nsnc34)C2)n1 (stereo not drawn)	OX1R antag-2 84.2 | OX1R HTRF conf inactive | CHO-K1 HTRF cnt 17.8
CCN(CC)S(=O)(=O)c1ccc2c(c1)nc(SCC(=O)NCC1CCCO1)n2CC (stereo not drawn)	none
COC(=O)C[C@H]1C[C@@H]2c3cc(NC(=O)CN(C)C)ccc3O[C@@H]2[C@H](CO)O1	none (no result: OX1R antag-1, CHO parental Ca, OX1R antag-2)
O=C(NC1CC1)c1ccc(-c2nc3ccccc3s2)s1	OX1R antag-2 113.1 | OX1R HTRF conf 83.7 | CHO-K1 HTRF cnt inactive
COc1ccc(C2/C=C\CN(S(=O)(=O)c3ccc(C)cc3)CC(=O)N2Cc2ccc(F)cc2)cc1 (stereo not drawn)	none
O=C(N/N=C/c1ccccc1[N+](=O)[O-])C(=O)N1CCCC1	OX1R antag-2 92 | OX1R HTRF conf inactive | CHO-K1 HTRF cnt 26
NC(=O)c1ccccc1NC(=O)CN1CCCCCC1	none
COc1cccc(C(=O)N(Cc2nc(-c3cccc(C)c3)no2)C(C)C)c1OC	OX1R antag-2 81.0 | OX1R HTRF conf 68.6 | CHO-K1 HTRF cnt inactive
CCN(Cc1nc2cc(Cl)ccc2c(=O)[nH]1)C(=O)c1cc(C2CC2)nn1-c1ccccc1	none (no result: OX1R antag-1, CHO parental Ca, OX1R antag-2)
COc1cc(-c2cc(NC=O)c3ncc(-c4ccc(C(C)=O)cc4)n3c2)ccc1O	none (no result: OX1R antag-1, CHO parental Ca, OX1R antag-2)
Cc1[nH]c2ccccc2c1C(=O)C(=O)N1CCN(C)CC1	none
Cn1cc(SCC(=O)NCCc2ccccc2)c2ccccc21	none
Cc1nn(-c2ccccc2)c(Cl)c1/C=N/NC(=O)OC(C)(C)C	none
CCCCC#Cc1cncc(C(=O)NN)c1	M1 ag parental 19
NC(=O)c1c(NC(=O)c2ccccc2)sc2c1CCC2	OX1R antag-2 88.9 | OX1R HTRF conf 84.0 | CHO-K1 HTRF cnt inactive
COc1ccc(S(=O)(=O)N2CCN(Cc3c[nH]c4ccccc34)CC2)cc1	none
Cc1ccc([C@@H]2CC=C(C(=O)O)[C@H](c3ccccc3F)N2S(=O)(=O)c2ccccc2C)cc1	OX1R antag-2 78 | OX1R HTRF conf 81 | CHO-K1 HTRF cnt inactive
O=C(O)c1cccc(NC(=O)c2ccccc2)c1	none (no result: OX1R antag-1, CHO parental Ca, OX1R antag-2)
O=C(CCCN1C(=O)c2cccc3cccc(c23)C1=O)NC1CCS(=O)(=O)C1 (stereo not drawn)	OX1R antag-2 85 | OX1R HTRF conf inactive | CHO-K1 HTRF cnt 50
Nc1cc(S(=O)(=O)C(F)(F)F)ccc1C(=O)O	none
CCCN(CC(=O)Nc1ccccc1OC)C(=O)Cn1[nH]c(=O)c2ccccc2c1=O	none
O=[N+]([O-])c1c(NCCO)cc(N2CCC3(CC2)OCCO3)c2nonc12	OX1R antag-2 169.7 | OX1R HTRF conf inactive | CHO-K1 HTRF cnt 82.4
N/C(=N\OC(=O)c1ccc(Cl)c([N+](=O)[O-])c1)c1ccccn1	OX1R antag-2 114.0 | OX1R HTRF conf inactive | CHO-K1 HTRF cnt 58.3
COc1ccc(OC)c(/C=N/NC(=O)c2cc[n+](Cc3ccccc3)cc2)c1	OX1R antag-2 108 | OX1R HTRF conf 64 | CHO-K1 HTRF cnt 46
O=c1[nH]c2cc(NCCO)c([N+](=O)[O-])cc2[nH]1	OX1R antag-2 166 | OX1R HTRF conf 66 | CHO-K1 HTRF cnt 88
CN(CC(=O)NCCN1CCCCCC1)S(=O)(=O)c1cccc2nsnc12	OX1R antag-2 80 | OX1R HTRF conf inactive | CHO-K1 HTRF cnt 42
CCCNC(=O)c1nc(C)n(-c2ccc([N+](=O)[O-])cc2)n1	OX1R antag-2 137 | OX1R HTRF conf 71 | CHO-K1 HTRF cnt 52
CCOC(=O)c1cccc(NC(=O)CCCn2c(=O)c3cccn3c3cccnc32)c1	OX1R antag-2 80 | OX1R HTRF conf 80 | CHO-K1 HTRF cnt inactive
O=C(CSc1nnc2ccc(-c3cccnc3)nn12)Nc1ccccc1F	none
Cc1cc(OCC(=O)OCC(=O)NCc2cccs2)ccc1Cl	none
CCOC(=O)c1sc(NC(=O)c2ccc(C)s2)cc1C	OX1R antag-2 79 | OX1R HTRF conf inactive | CHO-K1 HTRF cnt inactive
COc1ccc(NC(=O)c2nc(C)n(-c3ccc([N+](=O)[O-])cc3)n2)cc1	OX1R antag-2 107 | OX1R HTRF conf inactive | CHO-K1 HTRF cnt 33
O=C(Nc1cc(F)cc(F)c1)c1ccc(NCCCN2CCCCCC2)c([N+](=O)[O-])c1	OX1R antag-2 86 | OX1R HTRF conf inactive | CHO-K1 HTRF cnt 39
